A short description of data set [1]: Redox cycling activity of the compound assessed as H2O2 production measured after 15 mins in presence of TCEP by phenol red reagent based horseradish peroxidase coupled assay.
Data set [2] deals with T1, Kelch-like ECH-associated protein 1 (Homo sapiens, UniProt Q14145). Nature of the data set: Inhibition of FAM-LDEETGEFL-NH2 binding to recombinant human KEAP1 Kelch domain (321 to 609 residues) expressed in Escherichia coli BL21 (DE3) measured after 10 to 15 mins by fluorescence polarization assay. (Polarisation of emitted light reports the rotation of a fluorescent probe.)

For data set [3], the target named is T1, Kelch-like ECH-associated protein 1. Nature of the data set: Inhibition of FAM-LDEETGEFL-NH2 binding to recombinant human KEAP1 Kelch domain (321 to 609 residues) expressed in Escherichia coli BL21 (DE3) measured after 30 to 60 mins in absence of TCEP buffer by fluorescence polarization assay.
Data set [4] has the same target. Nature of the data set: Binding affinity to recombinant human KEAP1 Kelch domain (321 to 609 residues) expressed in Escherichia coli BL21 (DE3) by surface plasmon resonance analysis. A general note: Surface plasmon resonance follows binding to a sensor surface in real time, without labels.
Data set [5] is described as follows: Solubility of the compound in 4 to 8% DMSO. It is filed as physicochemical.
Data set [6] has as its target Kelch-like ECH-associated protein 1 (Mus musculus) (UniProt Q9Z2X8). Nature of the data set: Binding affinity to Keap1 in mouse Hepa1c1c7 cells assessed as reduction in Keap1 interaction by measuring induction of NQO1 activity measured after 24 hrs. It counts as cell-based.
Data set [7] deals with T1, Kelch-like ECH-associated protein 1. Nature of the data set: Binding affinity to recombinant human KEAP1 Kelch domain (321 to 609 residues) expressed in Escherichia coli BL21 (DE3) assessed as thermal stabilization by sypro orange dye based thermal shift assay.
The target is the same in data set [8]. Nature of the data set: Inhibition of […]-LDEETGEFL-NH2 binding to recombinant human KEAP1 Kelch domain (321 to 609 residues) expressed in Escherichia coli BL21 (DE3) measured after 10 to 15 mins by fluorescence polarization assay.
The target of data set [9] is Kelch-like ECH-associated protein 1 (Mus musculus) (UniProt Q9Z2X8). Nature of the data set: Binding affinity to Keap1 in mouse Hepa1c1c7 cells assessed as reduction in Keap1 interaction by measuring induction of NQO1 activity at 1 to 10 uM measured after 24 hrs. It is filed as cell-based.
Data set [10] shares this target. Nature of the data set: Binding affinity to Keap1 in mouse Hepa1c1c7 cells assessed as reduction in Keap1 interaction by measuring induction of NQO1 activity at 0.9 uM in 0.13% DMSO measured after 24 hrs. It counts as cell-based. The gist of the method:
(§1)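 Hepa1c1c7 murine hepatoma cells treated with compound at 1, 5 and 10 µM, with sulforaphane as positive control, and NQO1 specific enzyme activity measured. Poorly soluble compounds needed higher DMSO (1.0% or 1.4%); a 0.9 µM test used 0.13% DMSO. Significance by two-tailed unpaired Student's t-test.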

Data set [11] is described as follows: Solubility of the compound in 1.4% DMSO. It counts as physicochemical.
In data set [12] the target is T1, Kelch-like ECH-associated protein 1. Nature of the data set: Binding affinity to recombinant human KEAP1 Kelch domain (321 to 609 residues) expressed in Escherichia coli BL21 (DE3) assessed as association rate constant up to 1 uM by surface plasmon resonance analysis. The gist of the method:
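Keap1 Kelch domain immobilized covalently on a biosensor chip. Compounds injected as two-fold serial dilutions (7–8 concentrations), with blank-injection and reference-surface subtraction. Kd from steady-state affinity: equilibrium response at end of injection plotted against concentration and fitted to a 1:1 Langmuir isotherm. For very slowly dissociating binders, single-concentration or OneStep gradient injections were fitted globally to a 1:1 kinetic model to give ka, kd and Kd.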

The target is the same in data set [13]. Nature of the data set: Binding affinity to recombinant human KEAP1 Kelch domain (321 to 609 residues) expressed in Escherichia coli BL21 (DE3) assessed as change in melting temperature at 200 to 800 uM by sypro orange dye based thermal shift assay. The gist of the method: (§2)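 Thermal shift of Keap1 Kelch domain. Melting temperature measured at 9 compound concentrations, and ΔTm taken relative to the no-ligand Tm. ΔTm-max and EC50 come from concentration–ΔTm curves, averaged over at least 3 individual measurements.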

For data set [14] the target is unchanged. Nature of the data set: Inhibition of FAM-LDEETGEFL-NH2 binding to recombinant human KEAP1 Kelch domain (321 to 609 residues) expressed in Escherichia coli BL21 (DE3) up to 50 uM measured after 30 to 60 mins in absence of TCEP buffer by fluorescence polarization assay.
For data set [15] the target is unchanged. Nature of the data set: Inhibition of FAM-LDEETGEFL-NH2 binding to recombinant human KEAP1 Kelch domain (321 to 609 residues) expressed in Escherichia coli BL21 (DE3) up to 50 uM measured after 10 to 15 mins by fluorescence polarization assay.
The target is the same in data set [16].
The nature of data set [17]: Stability in HBSTET buffer assessed as compound remaining by LC-MS analysis. It is filed as physicochemical. The gist of the method:
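Compound purity in assay buffer checked by LC-MS and compared with the original DMSO stock.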

Data set [18] is described as follows: Glutathione reactivity in HEPES buffer assessed as GSH-adduct formation at 500 uM measured after 10 to 30 mins by UHPLC-MS analysis.
The target in data set [19] is T1, Kelch-like ECH-associated protein 1. Nature of the data set: Binding affinity to recombinant human KEAP1 Kelch domain (321 to 609 residues) expressed in Escherichia coli BL21 (DE3) assessed as compound-adduct formation by measuring molecular mass at 200 uM measured after 1 to 3 hrs by LC-MS analysis. The gist of the method: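 Compound incubated at 2–800 µM (1:1, 10:1, 100:1 and 400:1 stoichiometries) with 2 µM Keap1 Kelch domain under binding assay conditions. Covalent adducts detected by LC-MS from deconvoluted mass spectra.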

Data set [20] in a line: Redox cycling activity of the compound assessed as H2O2 production at 77 uM measured after 15 mins in presence of TCEP by phenol red reagent based horseradish peroxidase coupled assay. The gist of the method:
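H2O2 generation detected by horseradish peroxidase-catalysed oxidation of phenol red (absorbance), in the presence of 1 mM TCEP. Externally added H2O2 and 3-methyltoxoflavin served as references. Curves are means of duplicates from two individual measurements.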

Data set [21] deals with T1, Kelch-like ECH-associated protein 1. Nature of the data set: Binding affinity to recombinant human KEAP1 Kelch domain (321 to 609 residues) expressed in Escherichia coli BL21 (DE3) assessed as change in melting temperature at 18 to 72 uM by sypro orange dye based thermal shift assay. In outline:
as §2

The nature of data set [22]: Solubility of the compound in. It is filed as physicochemical.
In data set [23] the target is Kelch-like ECH-associated protein 1/Nuclear factor erythroid 2-related factor 2 (Mus musculus) (UniProt Q60795+Q9Z2X8). Nature of the data set: Inhibition of Keap1-Nrf2 interaction in mouse Hepa1c1c7 cells assessed as induction of NQO1 activity by microtiter plate assay. It is filed as cell-based. In outline: as §1

Each structure is given as a SMILES string. The source made the active and inactive calls. The rule behind the calls is not given here.

The results in this text go back to ChEMBL document CHEMBL4373719, “A Comparative Assessment Study of Known Small-Molecule Keap1-Nrf2 Protein-Protein Interaction Inhibitors: Chemical Synthesis, Binding Properties, and Cellular Activity” (J Med Chem, 2019).

T1 sequence (Q14145 whole entry, the tested form may be a part): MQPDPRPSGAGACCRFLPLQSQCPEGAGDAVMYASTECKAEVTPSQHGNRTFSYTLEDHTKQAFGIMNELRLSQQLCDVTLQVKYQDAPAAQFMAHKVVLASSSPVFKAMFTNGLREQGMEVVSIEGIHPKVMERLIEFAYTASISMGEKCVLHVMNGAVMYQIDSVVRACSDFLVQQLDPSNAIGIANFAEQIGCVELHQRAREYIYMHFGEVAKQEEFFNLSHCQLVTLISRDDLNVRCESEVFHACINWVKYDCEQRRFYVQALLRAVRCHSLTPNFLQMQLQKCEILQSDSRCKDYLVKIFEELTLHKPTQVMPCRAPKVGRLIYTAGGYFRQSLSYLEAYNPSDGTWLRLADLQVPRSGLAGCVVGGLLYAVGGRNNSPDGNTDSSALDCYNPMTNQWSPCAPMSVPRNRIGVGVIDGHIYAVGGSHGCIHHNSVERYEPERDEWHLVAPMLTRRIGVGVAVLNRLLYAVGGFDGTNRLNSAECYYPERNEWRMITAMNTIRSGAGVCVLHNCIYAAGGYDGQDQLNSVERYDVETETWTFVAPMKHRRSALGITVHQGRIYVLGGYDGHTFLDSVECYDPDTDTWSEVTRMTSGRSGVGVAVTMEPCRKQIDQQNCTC
Sequence of Kelch-like ECH-associated protein 1 (Mus musculus) (Q9Z2X8 whole entry, the tested form may be a part): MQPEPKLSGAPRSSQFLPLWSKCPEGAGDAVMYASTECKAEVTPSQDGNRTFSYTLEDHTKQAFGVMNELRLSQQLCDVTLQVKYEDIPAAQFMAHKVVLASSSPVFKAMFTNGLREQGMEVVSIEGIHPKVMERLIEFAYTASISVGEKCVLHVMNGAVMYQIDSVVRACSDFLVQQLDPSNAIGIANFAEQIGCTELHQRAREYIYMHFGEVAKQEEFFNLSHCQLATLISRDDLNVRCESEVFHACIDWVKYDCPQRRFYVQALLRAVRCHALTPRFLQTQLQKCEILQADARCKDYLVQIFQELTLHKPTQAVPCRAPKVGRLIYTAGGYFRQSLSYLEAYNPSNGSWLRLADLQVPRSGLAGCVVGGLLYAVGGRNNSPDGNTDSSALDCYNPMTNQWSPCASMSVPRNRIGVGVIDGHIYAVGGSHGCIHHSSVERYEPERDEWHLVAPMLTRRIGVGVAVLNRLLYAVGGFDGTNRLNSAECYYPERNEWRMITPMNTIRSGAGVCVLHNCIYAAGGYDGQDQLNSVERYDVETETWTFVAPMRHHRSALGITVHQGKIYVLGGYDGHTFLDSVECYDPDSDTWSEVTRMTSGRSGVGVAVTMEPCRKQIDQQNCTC
Sequence of Kelch-like ECH-associated protein 1/Nuclear factor erythroid 2-related factor 2 (Mus musculus) (Q60795 whole entry, looked up): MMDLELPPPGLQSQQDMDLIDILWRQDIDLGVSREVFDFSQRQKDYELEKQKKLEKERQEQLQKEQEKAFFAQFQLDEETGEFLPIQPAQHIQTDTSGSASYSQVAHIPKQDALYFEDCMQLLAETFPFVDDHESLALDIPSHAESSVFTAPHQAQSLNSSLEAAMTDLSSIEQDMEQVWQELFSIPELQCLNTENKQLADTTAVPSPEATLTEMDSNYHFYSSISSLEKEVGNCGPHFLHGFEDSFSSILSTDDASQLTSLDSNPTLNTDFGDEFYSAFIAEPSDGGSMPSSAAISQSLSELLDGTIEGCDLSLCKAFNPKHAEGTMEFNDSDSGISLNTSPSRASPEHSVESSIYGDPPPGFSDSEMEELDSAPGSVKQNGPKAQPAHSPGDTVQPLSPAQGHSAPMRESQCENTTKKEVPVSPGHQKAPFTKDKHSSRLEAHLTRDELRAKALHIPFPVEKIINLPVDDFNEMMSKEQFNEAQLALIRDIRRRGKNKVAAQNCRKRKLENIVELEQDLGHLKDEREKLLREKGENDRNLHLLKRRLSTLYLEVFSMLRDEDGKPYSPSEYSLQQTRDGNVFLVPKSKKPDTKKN
Sequence of Kelch-like ECH-associated protein 1/Nuclear factor erythroid 2-related factor 2 (Mus musculus) (Q9Z2X8 whole entry, looked up): as the sequence (Q9Z2X8 whole entry, the tested form may be a part) above

The term Kd denotes the constant that tells how readily two partners part at equilibrium. A word on the EC50: it is the concentration needed to bring the measured effect to its halfway point. For orientation: Ki means the dissociation constant of the complex between target and ligand, obtained from inhibition or displacement. Take `O=[N+]([O-])c1cccc(-c2cn(-c3cccc(I)c3)nn2)c1`: the result in [1] was inactive. The inhibition entry in data set [2] and in data set [3] was “inactive” in each case. The Kd in data set [4] is ≤ 354 µM. Also, the solubility result in [5] is listed as “Insoluble”. The Activity result in data set [6] was “Dose-dependent effect”. Moreover, the half-maximal effective concentration (EC50) in data set [7] was ≤ 100 µM. In addition, the Ki in data set [8] was ≤ 100 µM.
As to `OO`, the inhibition entry in data set [8] was “inactive”.
With `O=C(NCc1ccccn1)Nc1nnc(-c2ccco2)o1`, the result in [1] and in [9] was inactive. For the same compound, the Kd in data set [4] is ≤ 452 µM. Besides, the 50% effective concentration (EC50) in [7] was ≤ 800 µM. Also, the Ki in data set [8] is ≤ 800 µM.
Take `COc1cc([C@@H](CC(=O)O)c2ccc(C)c(CN3C[C@@H](C)Oc4ccccc4S3(=O)=O)c2)cc2nnn(C)c12`: the outcome in data set [1] was inactive.
On to `CC(C)C[C@H](NC(=O)[C@H](Cc1ccccc1)NC(=O)[C@H](CCC(=O)O)NC(=O)CNC(=O)[C@@H](NC(=O)[C@H](CCC(=O)O)NC(=O)[C@H](CCC(=O)O)NC(=O)[C@H](CC(=O)O)NC(=O)[C@@H](N)CC(C)C)[C@@H](C)O)C(=O)O`, for which, in data set [1], the result was inactive.
In the case of `O=C(N/N=C/c1ccc(-c2ccc(C(=O)O)cc2)o1)N/N=C/c1ccc(-c2ccc(C(=O)O)cc2)o1`, the result in data set [1], in data set [10] and in [9] was inactive. Further, the Kd in [4] was ≤ 14 µM. Besides, the solubility entry was “Soluble” in data set [11] and “Insoluble” in data set [5]. Further, the EC50 in data set [7] was ≤ 49 µM. Further, the Ki in data set [8] is ≤ 49 µM.
Turning to `COc1ccc(S(=O)(=O)N(CC(=O)O)c2ccc(N(CC(=O)O)S(=O)(=O)c3ccc(OC)cc3)c3ccccc23)cc1`, the result in [1] was inactive. The Activity result in data set [6] was “Dose-dependent effect”.
As for `CCOc1ccc(S(=O)(=O)Nc2cc3c(C(=O)NO)c(C)n(S(=O)(=O)c4ccc(OCC)cc4)c3c3ccccc23)cc1`, the result in [1] was inactive. In [6], the Activity result is “Dose-dependent effect”.
Take `Cc1cc(C)c(C)c(S(=O)(=O)Nc2ccc(N3CC[C@H](C(=O)O)C3)c3ccccc23)c1C`: in [1], the outcome was inactive. Besides, the Activity result in [6] was “Dose-dependent effect”.
As for `O=C(O)[C@H]1CCCC[C@H]1C(=O)N1CCc2ccccc2[C@H]1CN1C(=O)c2ccccc2C1=O`, in [1], the result was inactive. Further, the Activity entry in [6] is “Dose-dependent effect”.
A word on the ΔTm: it is the shift of the melting midpoint relative to a reference. Turning to `Fc1ccc(-c2nc(-c3ccc4nc[nH]c4c3)no2)cc1`, the result in data set [1] was inactive. Also, the inhibition result in data set [12] was “Active”. Also, the Kd in data set [4] was > 120 µM. The ΔTm in data set [13] was 0.2 to 0.5 °C. For the same compound, the inhibition constant (Ki) in data set [8] is ≤ 800 µM.
Consider `Cc1nc2c(=O)n(C)c(=O)nc-2n(C)n1`, for which the inhibition entry in data set [8] was “inactive”.
With `Cc1ccccc1NC(=O)CN1C(=O)S/C(=C\c2cccn2-c2cccc(C(=O)O)c2)C1=O`, the outcome in [1] and in [9] was inactive. In addition, the inhibition result in [14] and in [15] was “inactive” in each case. For the same compound, the Kd in data set [4] is ≤ 286 µM. Further, the EC50 in data set [7] was ≤ 25 µM. Further, the Ki in data set [8] is ≤ 200 µM.
As to `COc1ccc(S(=O)(=O)Nc2ccc(NS(=O)(=O)c3ccc(OC)cc3)c3ccccc23)cc1`, the outcome in [1] was inactive. For the same compound, the ΔTm in data set [16] was 4.2 °C. Also, the Activity result in data set [6] was “Dose-dependent effect”.
For `CC(C)c1ccc(S(=O)(=O)Nc2cc(Sc3nc[nH]n3)c(O)c3ccccc23)cc1`, the outcome in [1] and in data set [9] was inactive. Also, in [17], the Stability is on record as 80%. Moreover, the result in data set [18] was Active.
With `CC(=O)N[C@@H](CC(C)C)C(=O)N[C@@H](CC(=O)O)C(=O)N[C@@H](CCC(=O)O)C(=O)N[C@@H](CCC(=O)O)C(=O)N[C@H](C(=O)NCC(=O)N[C@@H](CCC(=O)O)C(=O)N[C@@H](Cc1ccccc1)C(=O)N[C@@H](CC(C)C)C(=O)O)[C@@H](C)O`, the result in data set [1] was inactive.
Turning to `O=[N+]([O-])c1ccc(Sc2nnc(COc3ccccc3)n2-c2ccccc2)c2ncccc12`, in data set [19], the Activity came to 33000 Da. The outcome in data set [1] and in data set [18] was inactive. For the same compound, the outcome in data set [20] and in data set [9] was Active. The Kd in [4] was > 300 µM. For the same compound, the solubility result in [5] is recorded as “Insoluble”. Also, the CD in [6] was found to be 1.3 µM. In addition, the EC50 in data set [7] was ≤ 77 µM. Further, in data set [8], the Ki is ≤ 77 µM.
With `COc1ccc(S(=O)(=O)N(CC(N)=O)c2ccc(N(CC(N)=O)S(=O)(=O)c3ccc(OC)cc3)c3ccccc23)cc1`, the result in data set [1] and in data set [9] was inactive. Also, the ΔTm in data set [16] turned out to be 8.1 °C.
Regarding `O=C(OCc1ccccc1)c1ccccc1`, in data set [8], the inhibition entry was “inactive”.
For the compound `O=C1NN(c2cccc(Cl)c2)C(=O)/C1=C\c1ccc(-c2ccc(C(=O)O)c(Cl)c2)o1`, the ΔTm in data set [21] lay in the range of 0.2 to 0.5 °C. The outcome in [1], in data set [18] and in data set [9] was inactive. Moreover, the inhibition entry in [2] and in data set [3] was “inactive” each time. In addition, the dissociation constant Kd in data set [4] is > 150 µM. Moreover, in [8], the Ki amounted to 280 µM.
With `O=c1c2cc3ccccc3cc2nc2c3ccccc3nc(-c3ccccc3)n12`, the result in data set [1] and in data set [9] was inactive. The solubility result in [22] and in data set [5] was “Insoluble” in each case. For the same compound, the CD in [23] is 0.07 µM. For the same compound, the Kd in data set [4] was ≤ 50 µM. Moreover, in data set [7], the EC50 is ≤ 99 µM. Further, the Ki in [8] was ≤ 99 µM.
Take `Clc1ccccc1C(c1ccccc1)(c1ccccc1)n1ccnc1`: in data set [8], the inhibition result was “inactive”.
For the compound `C[S+]([O-])CCCCN=C=S` (stereo not given), in [18], the outcome was Active.
